Active and inactive are the calls of the source. The rule behind the calls is not given here.
Assays:
Oryctolagus cuniculus [1] = organism: Oryctolagus cuniculus; test: Noncompetitive inhibition of rabbit liver guanase using guanine as substrate by Lineweaver-Burk plot analysis
In short: (§1)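 Kinetics used rabbit liver guanase in pH 7.4 0.05 M Tris-HCl, with guanine at 20, 10, 6.4 and 4.8 µM and four inhibitor concentrations, read at 248 nm. Lineweaver–Burk (1/V vs 1/[S]) and Dixon (1/V vs [I]) plots were drawn. Ki was taken from the Dixon x-intercept ([…]).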

[2] = molecular target: T1, Xanthine dehydrogenase/oxidase (Homo sapiens, UniProt P47989); test: Inhibition of xanthine oxidase (unknown origin) assessed as conversion of xanthine to uric acid under aerobic condition at 0.5 mM after 1 hr; conditions: 500 µM
In short: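 Oxidized-form incubation: xanthine oxidase (50 µL of 1.2 µM) was incubated aerobically for 1.0 h with 1.0 mL of a 5 × 10⁻⁴ M compound solution and EDTA in Tris-HCl buffer, total 2.75 mL. Xanthine was then added, and the initial rate of uric acid formation was read at 295 nm against controls without compound.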

[3] = Noncompetitive inhibition of rabbit liver guanase using guanine as substrate by Dixon plot analysis; design: species or system Oryctolagus cuniculus; in short: as §1
[4] = molecular target: T1, Xanthine dehydrogenase/oxidase; test: Inhibition of xanthine oxidase (unknown origin) assessed as conversion of xanthine to uric acid under anaerobic condition at 5 X 10^-4 M after 1 hr; conditions: 500 µM
In short: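 Reduced-form incubation: xanthine oxidase (50 µL of 1.2 µM), 1.0 mL of a 5 × 10⁻⁴ M compound solution and EDTA in pH 7.4 Tris were purged with N₂. Xanthine was added to reduce the enzyme, and the sealed tube was held 1 h at 25 °C (compound:enzyme 8.3 × 10³). The tube was then opened to air, xanthine added, and the 295 nm initial rate compared with controls.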

[5] = Dissociation constant, pKa of the compound by titrimetric analysis; format: physicochemical
Oryctolagus cuniculus [6] = organism: Oryctolagus cuniculus; test: Inhibition of rabbit liver guanase using 13.3 uM guanine as substrate assessed as ([I]/[S])50
In short: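 Rabbit liver guanase in 1.0 mL pH 7.4 0.05 M Tris-HCl with 13.3 µM guanine and varying inhibitor, started by adding enzyme. Guanine loss read at 248 nm. V0/Vi was plotted against [I], and I50 was taken where V0/Vi = 2, then expressed relative to the substrate level. Values were reproducible within ±20%.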

Oryctolagus cuniculus [7] = organism: Oryctolagus cuniculus; test: Inhibition of rabbit liver guanase using guanine as substrate compound treated at 32 times substrate concentration
In short: (§2)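 Rabbit liver guanase assay in 1.0 mL pH 7.4 0.05 M Tris-HCl with 13.3 µM guanine, started by adding enzyme. Guanine disappearance was followed at 248 nm and compared with a reaction run without inhibitor.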

Oryctolagus cuniculus [8] = organism: Oryctolagus cuniculus; test: Inhibition of rabbit liver guanase using guanine as substrate at 0.4 mM; in short: as §2
Oryctolagus cuniculus [9] = organism: Oryctolagus cuniculus; test: Inhibition of rabbit liver guanase using guanine as substrate compound treated at 46 times substrate concentration; in short: as §2
Oryctolagus cuniculus [10] = organism: Oryctolagus cuniculus; test: Inhibition of rabbit liver guanase using guanine as substrate compound treated at 28 times substrate concentration
In short: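 Rabbit liver guanase, diluted from a 10 mg protein/mL stock, run at pH 7.4 in 0.05 M Tris-HCl with 13.3 µM guanine as substrate. Inhibitor was added at varying amounts, at least 28 times the substrate concentration. The enzyme was added last to start the reaction. Guanine loss was followed at 248 nm, and velocities were compared with the uninhibited control.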

T1 sequence (P47989 whole entry): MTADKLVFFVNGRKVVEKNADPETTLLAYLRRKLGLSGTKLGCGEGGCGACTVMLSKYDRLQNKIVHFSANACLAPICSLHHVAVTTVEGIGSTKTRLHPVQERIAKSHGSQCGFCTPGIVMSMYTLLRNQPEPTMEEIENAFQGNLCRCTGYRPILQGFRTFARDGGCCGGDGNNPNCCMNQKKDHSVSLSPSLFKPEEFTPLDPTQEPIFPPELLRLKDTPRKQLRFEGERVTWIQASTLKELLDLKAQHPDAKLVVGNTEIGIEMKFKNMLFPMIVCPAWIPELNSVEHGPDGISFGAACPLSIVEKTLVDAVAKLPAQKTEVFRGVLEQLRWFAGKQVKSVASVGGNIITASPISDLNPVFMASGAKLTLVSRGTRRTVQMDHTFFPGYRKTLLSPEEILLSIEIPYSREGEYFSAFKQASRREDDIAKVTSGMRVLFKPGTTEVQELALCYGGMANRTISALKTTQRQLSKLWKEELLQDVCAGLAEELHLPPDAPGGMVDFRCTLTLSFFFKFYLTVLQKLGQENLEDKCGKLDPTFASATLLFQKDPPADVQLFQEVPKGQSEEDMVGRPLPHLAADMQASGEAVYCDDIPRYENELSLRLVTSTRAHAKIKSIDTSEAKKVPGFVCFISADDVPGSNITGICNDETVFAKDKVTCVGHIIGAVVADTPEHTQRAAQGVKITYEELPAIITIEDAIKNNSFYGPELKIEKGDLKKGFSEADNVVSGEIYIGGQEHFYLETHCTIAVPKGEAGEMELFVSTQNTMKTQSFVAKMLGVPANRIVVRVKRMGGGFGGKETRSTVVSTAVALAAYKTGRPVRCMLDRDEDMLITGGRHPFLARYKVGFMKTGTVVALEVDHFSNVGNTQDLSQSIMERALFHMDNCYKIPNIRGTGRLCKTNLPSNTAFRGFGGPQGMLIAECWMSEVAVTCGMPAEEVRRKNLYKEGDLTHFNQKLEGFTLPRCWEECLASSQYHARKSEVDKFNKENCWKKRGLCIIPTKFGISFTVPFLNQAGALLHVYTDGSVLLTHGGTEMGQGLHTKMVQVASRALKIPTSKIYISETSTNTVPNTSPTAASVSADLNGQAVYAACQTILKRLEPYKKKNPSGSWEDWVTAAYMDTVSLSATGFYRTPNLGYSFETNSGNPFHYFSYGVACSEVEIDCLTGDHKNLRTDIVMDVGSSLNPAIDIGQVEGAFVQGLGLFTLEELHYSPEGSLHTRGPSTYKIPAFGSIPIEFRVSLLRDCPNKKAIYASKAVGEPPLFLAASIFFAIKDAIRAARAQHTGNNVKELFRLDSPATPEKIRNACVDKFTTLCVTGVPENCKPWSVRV

Structure (SMILES)	inhibition (INH) [2]	inhibition (INH) [4]	pKa [5]	other results
O=C1NS(=O)(=O)Nc2[nH]ncc21	Not Active	Not Active	6.5	inhibition (Oryctolagus cuniculus [1]): Active; Ki [3]: 250 µM; Ratio (Oryctolagus cuniculus [6]): 15
NC1=NS(=O)(=O)Nc2[nH]ncc21	Not Active	Not Active	4.1	inhibition (Oryctolagus cuniculus [7]): inactive
NC1=NS(=O)(=O)Nc2nsnc21	Not Active	Not Active	3.2	inhibition (Oryctolagus cuniculus [1]): Active; Ki [3]: 190 µM; Ratio (Oryctolagus cuniculus [6]): 11
NC1=NS(=O)(=O)Nc2nc[nH]c21	Not Active	Not Active	–	–
O=c1[nH]cnc2nsnc12	–	–	–	inhibition (Oryctolagus cuniculus [8]): inactive
NC1=NS(=O)(=O)Nc2[nH]cnc21	–	–	–	inhibition (Oryctolagus cuniculus [9]): inactive
O=C1NS(=O)(=O)Nc2nc[nH]c21	Not Active	Not Active	–	inhibition (Oryctolagus cuniculus [10]): inactive
